We go through 30 compounds from paper PMC10945512 (RSC Advances, 2024).

Bounds are passed on as bounds.

One data set can be described thus: Cytotoxicity assay. The class given is cell-based, human. The note with it: human, MT-4 cells. The method, boiled down: (§1)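 MT-4 cells grown in RPMI-1640 with 10% FBS, 100 units per mL penicillin and streptomycin, at 37 °C in humidified 5% CO2. Cells seeded at 50 000 per well and exposed to test compound (2.5, 5, 10, 20, 40, 80 μM) for five days at 37 °C. MTT (final 0.5 mg mL−1) added for 2 h, then DMSO. A570 read; measured three times; CC50 calculated.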

The target in a further data set is HIV-1 integrase (Human immunodeficiency virus type 1 group M subtype B, UniProt P04585). Put plainly: Strand transfer inhibition assay. In kind it is biochemical.
Another data set deals with MT-4 cells. The experiment in a line: Cytotoxicity assay. The class given is cell-based, human. The note with it: read-out: CC50, concentration that inhibits the proliferation of MT-4 cells by 50%, MTT, five days, average of at least three independent experiments. The method, boiled down:
as §1

As usually defined, the IC50 is the concentration at which inhibition is half-maximal. `CCOC(=O)c1[nH]c2ccc(NC(=O)c3cnccn3)cc2c1Br` [Compound 13b, Ethyl 3-bromo-5-(pyrazine-2-carboxamido)-1H-indole-2-carboxylat]: the CC50 at 5 days in the data set “Cytotoxicity assay” was over 80 µM. At HIV-1 integrase, inhibition was half-maximal at 11.7 ± 1.08 µM (IC50).

`O=C(O)c1cc2ccc(Nc3ccc(Br)cc3)cc2[nH]1` [Compound 17b, 6-((4-Bromophenyl)amino)-1H-indole-2-carboxylic acid]: in “Cytotoxicity assay”, the CC50 at 5 days is over 80 µM. Moreover, the IC50 on HIV-1 integrase is 6.67 ± 0.51 µM. Consider `CCOC(=O)c1[nH]c2ccc(NC(=O)c3ccc(F)cc3)cc2c1Br` [Compound 13a, ethyl 3-bromo-5-(4-fluorobenzamido)-1H-indole-2-carboxylate], for which the CC50 at 5 days in the data set “Cytotoxicity assay” was over 80 µM. This compound also returned an IC50 against HIV-1 integrase of 26 ± 1.27 µM. In the same order, the values of `CCOC(=O)c1[nH]c2ccccc2c1Nc1cccc(OC)c1` [Compound 4b, Ethyl 3-((3-methoxyphenyl)amino)-1H-indole-2-carboxylate] are over 80 µM and 10.2 ± 0.67 µM. The corresponding values for `CCOC(=O)c1[nH]c2ccccc2c1Nc1ccccc1OC` [Compound 4a, ethyl 3-((2-methoxyphenyl)amino)-1H-indole-2-carboxylate] are over 80 µM and 10.1 ± 0.56 µM.

Consider `CCOC(=O)c1cc2ccc(NCc3ccc(OC)cc3)cc2[nH]1` [Compound 16j, Ethyl 6-((4-methoxybenzyl)amino)-1H-indole-2-carboxylate], for which the CC50 at 5 days in the data set “Cytotoxicity assay” was over 80 µM. Also, it took 9.67 ± 0.89 µM to reach half-maximal inhibition at HIV-1 integrase (IC50).

`Cc1nnc(C(=O)NC(C)(C)c2nc(C(=O)NCc3ccc(F)cc3)c(O)c(=O)n2C)o1` [RAL, Raltegravir, reference compound]: the CC50 at 5 days in the data set “Cytotoxicity assay” is over 80 µM. Regarding `CCOC(=O)c1cc2ccc(NCc3ccccc3F)cc2[nH]1` [Compound 16h, Ethyl 6-((2-fluorobenzyl)amino)-1H-indole-2-carboxylate], the CC50 at 5 days in the data set “Cytotoxicity assay” was over 80 µM. The compound further displayed an IC50 at HIV-1 integrase of 8.68 ± 0.77 µM. In the same order, the values of `CCOC(=O)c1cc2ccc(NCc3cccc(F)c3)cc2[nH]1` [Compound 16g, Ethyl 6-((3-fluorobenzyl)amino)-1H-indole-2-carboxylate] are over 80 µM and over 40 µM.

Turning to `COc1ccc(Nc2ccc3cc(C(=O)O)[nH]c3c2)cc1F` [Compound 17f, 6-((3-Fluoro-4-methoxyphenyl)amino)-1H-indole-2-carboxylic acid], the CC50 at 5 days in “Cytotoxicity assay” is over 80 µM. The compound further came in with an IC50 against HIV-1 integrase of 14.1 ± 0.78 µM. In the same order, the values of `CCOC(=O)c1cc2ccc(NCCc3ccc(F)cc3)cc2[nH]1` [Compound 16k, Ethyl 6-((4-fluorophenethyl)amino)-1H-indole-2-carboxylate] are over 80 µM and over 40 µM. Take `CCOC(=O)c1[nH]c2ccccc2c1Nc1ccccc1Cl` [Compound 4f, Ethyl 3-((2-chlorophenyl)amino)-1H-indole-2-carboxylate]: in the data set “Cytotoxicity assay”, the CC50 at 5 days is over 80 µM. In addition, the IC50 against HIV-1 integrase was over 40 µM. In the same order, the values of `CCOC(=O)c1cc2ccc(Nc3ccc(OC)cc3)cc2[nH]1` [Compound 16c, Ethyl 6-((4-methoxyphenyl)amino)-1H-indole-2-carboxylate] are over 80 µM and over 40 µM. On to “Isopropyl 3-((4-chlorophenethoxy)methyl)-5-nitro-1H-indole-2-carboxylate [Compound 9b]”, for which the CC50 with MT-4 cells was over 80 µM. The compound `O=C(O)c1cc2ccc(NCc3cccc(F)c3)cc2[nH]1` [Compound 17g, 6-((3-Fluorobenzyl)amino)-1H-indole-2-carboxylic acid] came in with a CC50 at 5 days in the data set “Cytotoxicity assay” of over 80 µM. Also, the IC50 against HIV-1 integrase is 15.6 ± 1.09 µM. In the same order, the values of `CCOC(=O)c1[nH]c2ccccc2c1Nc1ccc(OC)c(F)c1` [Compound 4d, Ethyl 3-((3-fluoro-4-methoxyphenyl)amino)-1H-indole-2-carboxylate] are over 80 µM and 15.6 ± 1.03 µM. The corresponding values for `CCOC(=O)c1cc2ccc(Nc3ccc(F)cc3)cc2[nH]1` [Compound 16a, Ethyl 6-((4-fluorophenyl)amino)-1H-indole-2-carboxylate] are over 80 µM and over 40 µM. In the same order, the values of `CCOC(=O)c1cc2ccc(NCc3ccccc3Cl)cc2[nH]1` [Compound 16i, Ethyl 6-((2-chlorobenzyl)amino)-1H-indole-2-carboxylate] are over 80 µM and 14.6 ± 1.12 µM. As for “isopropyl 5-nitro-3-((4-(trifluoromethyl)phenethoxy) methyl)-1H-indole-2-carboxylate [Compound 9a]”, the CC50 in the data set on MT-4 cells worked out at 54.3 ± 4.79 µM.

For `O=C(O)c1cc2ccccc2[nH]1` [Compound 1, indole-2-carboxylic acid], the CC50 at 5 days in the data set “Cytotoxicity assay” was over 80 µM. On HIV-1 integrase, the IC50 was 32.4 ± 4.51 µM. As for “5-nitro-3-(((4-(trifluoromethyl)benzyl)oxy)methyl)-1H-indole-2-carboxylic acid [Compound 10a]”, the CC50 in the data set with MT-4 cells was determined as 65.2 ± 5.22 µM. The compound `CCOC(=O)c1cc2ccc(Nc3ccc(Br)cc3)cc2[nH]1` [Compound 16b, Ethyl 6-((4-bromophenyl)amino)-1H-indole-2-carboxylate] yielded a CC50 at 5 days in “Cytotoxicity assay” of over 80 µM. For the same compound, the IC50 on HIV-1 integrase is over 40 µM. The corresponding values for `CCOC(=O)c1cc2ccc(Nc3ccccc3OC)cc2[nH]1` [Compound 16e, Ethyl 6-((2-methoxyphenyl)amino)-1H-indole-2-carboxylate] are over 80 µM and over 40 µM.

Compound `COc1ccccc1Nc1ccc2cc(C(=O)O)[nH]c2c1` [Compound 17e, 6-((2-Methoxyphenyl)amino)-1H-indole-2-carboxylic acid] came in with a CC50 at 5 days in the data set “Cytotoxicity assay” of over 80 µM. This compound also gave an IC50 at HIV-1 integrase of 7.08 ± 0.63 µM. In the same order, the values of `CCOC(=O)c1cc2ccc(Nc3cccc(OC)c3)cc2[nH]1` [Compound 16d, Ethyl 6-((3-methoxyphenyl)amino)-1H-indole-2-carboxylate] are over 80 µM and over 40 µM.

The compound `COc1ccc(Nc2ccc3cc(C(=O)O)[nH]c3c2)cc1` [Compound 17c, 6-((4-Methoxyphenyl)amino)-1H-indole-2-carboxylic acid] yielded a CC50 at 5 days in the data set “Cytotoxicity assay” of over 80 µM. On HIV-1 integrase, this compound gave an IC50 of 12.3 ± 1.06 µM.

For the compound `CCOC(=O)c1cc2ccc(Nc3ccc(OC)c(F)c3)cc2[nH]1` [Compound 16f, Ethyl 6-((3-fluoro-4-methoxyphenyl)amino)-1H-indole-2-carboxylate], the CC50 at 5 days in the data set “Cytotoxicity assay” is over 80 µM. Moreover, the IC50 on HIV-1 integrase is over 40 µM.

In the case of `CCOC(=O)c1[nH]c2ccccc2c1Nc1ccc(F)cc1` [Compound 4e, Ethyl 3-((4-fluorophenyl)amino)-1H-indole-2-carboxylate], the CC50 at 5 days in the data set “Cytotoxicity assay” is over 80 µM. The compound also yielded an IC50 on HIV-1 integrase of 15.7 ± 1.06 µM.

As to `CCOC(=O)c1[nH]c2ccccc2c1Nc1ccc(OC)cc1` [Compound 4c, Ethyl 3-((4-methoxyphenyl)amino)-1H-indole-2-carboxylate], the CC50 at 5 days in “Cytotoxicity assay” is over 80 µM. This compound showed an IC50 at HIV-1 integrase of over 40 µM. `O=C(O)c1cc2ccc(Nc3ccc(F)cc3)cc2[nH]1` [Compound 17a, 6-((4-Fluorophenyl)amino)-1H-indole-2-carboxylic acid] returned a CC50 at 5 days in the data set “Cytotoxicity assay” of over 80 µM. At HIV-1 integrase, this compound gave a half-inhibitory concentration (IC50) of 3.11 ± 0.18 µM.
